ChEMBL document CHEMBL1773060, “Two-step synthesis of novel, bioactive derivatives of the ubiquitous cofactor nicotinamide adenine dinucleotide (NAD)” (J Med Chem, 2011)
The source made the active and inactive calls. The rule behind the calls is not given here.

Assays:
[1] = target: T1, NAD-dependent protein deacetylase sirtuin-1 (Homo sapiens) (UniProt Q96EB6); experiment: Inhibition of human recombinant GST-tagged SIRT1 at 50 uM after 4 hrs by homogeneous fluorescent deacetylase assay
T1 sequence (whole entry): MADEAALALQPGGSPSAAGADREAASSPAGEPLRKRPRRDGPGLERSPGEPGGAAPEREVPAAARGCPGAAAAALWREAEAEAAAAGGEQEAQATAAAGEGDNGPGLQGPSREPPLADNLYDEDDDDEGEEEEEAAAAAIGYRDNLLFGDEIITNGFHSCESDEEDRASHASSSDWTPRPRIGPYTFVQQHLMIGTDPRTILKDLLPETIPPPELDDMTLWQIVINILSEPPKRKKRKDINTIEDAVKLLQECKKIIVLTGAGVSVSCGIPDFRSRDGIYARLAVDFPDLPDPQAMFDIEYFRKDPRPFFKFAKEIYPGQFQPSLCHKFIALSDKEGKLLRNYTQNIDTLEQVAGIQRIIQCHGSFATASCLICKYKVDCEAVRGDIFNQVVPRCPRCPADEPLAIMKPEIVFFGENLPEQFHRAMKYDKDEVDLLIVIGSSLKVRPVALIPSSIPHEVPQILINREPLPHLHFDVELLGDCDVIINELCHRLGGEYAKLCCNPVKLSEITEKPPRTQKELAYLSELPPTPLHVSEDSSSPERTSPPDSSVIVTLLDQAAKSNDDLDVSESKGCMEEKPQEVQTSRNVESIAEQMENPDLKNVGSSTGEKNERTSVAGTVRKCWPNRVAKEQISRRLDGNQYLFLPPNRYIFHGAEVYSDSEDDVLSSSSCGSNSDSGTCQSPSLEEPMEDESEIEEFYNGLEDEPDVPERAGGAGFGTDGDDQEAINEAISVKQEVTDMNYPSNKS

[2] = target: T2, NAD-dependent protein deacetylase sirtuin-2 (Homo sapiens) (UniProt Q8IXJ6); experiment: Inhibition of human recombinant N-terminally His6-tagged SIRT2 at 50 uM after 4 hrs by homogeneous fluorescent deacetylase assay
T2 sequence (whole entry): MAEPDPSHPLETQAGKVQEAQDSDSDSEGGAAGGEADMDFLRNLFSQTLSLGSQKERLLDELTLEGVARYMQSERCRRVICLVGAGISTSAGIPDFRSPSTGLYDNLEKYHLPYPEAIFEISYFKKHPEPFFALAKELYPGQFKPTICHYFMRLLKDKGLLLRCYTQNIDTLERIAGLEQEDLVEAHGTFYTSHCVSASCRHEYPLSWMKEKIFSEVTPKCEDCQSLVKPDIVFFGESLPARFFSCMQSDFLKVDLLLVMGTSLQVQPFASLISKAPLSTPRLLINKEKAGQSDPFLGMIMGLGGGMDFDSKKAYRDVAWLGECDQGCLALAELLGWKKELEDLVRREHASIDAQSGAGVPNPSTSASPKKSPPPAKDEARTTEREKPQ

[3] = target: T2, NAD-dependent protein deacetylase sirtuin-2 (Homo sapiens); experiment: Activity at human recombinant GST-tagged SIRT2 assessed as conversion of […] at 500 uM by fluorescence-based assay; conditions: in the assay text read “His6-tagged” for “GST-tagged”
Method in brief: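 Analogues, with NAD for comparison, were supplied at 500 μM as cosubstrate in place of NAD, in 8.3% (v/v) DMSO. Reaction used Z-(Ac)Lys-AMC (10.5 μM), 4 h at 37 °C. Trypsin/nicotinamide development followed, then fluorescence at ex 390/em 460 nm. Conversion compared against a blank without cofactor.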

[4] = target: T1, NAD-dependent protein deacetylase sirtuin-1 (Homo sapiens); experiment: Activity at human recombinant GST-tagged SIRT1 assessed as conversion of acetyllysine substrate to 7-amino-4-methylcoumarin at 500 uM by fluorescence-based assay

Compound Nc1ncnc2c1nc(Br)n2[C@@H]1O[C@H](CO)[C@@H](O)[C@H]1O has an inhibition [1] of less than 10% and an inhibition [2] of 16%.
Nc1ncnc2c1nc(Br)n2[C@@H]1O[C@H](COP(=O)(O)O)[C@@H](O)[C@H]1O gave an inhibition [1] of less than 10% and an inhibition [2] of less than 10%.
With Nc1ncnc2c1nc(-c1ccccc1)n2[C@@H]1O[C@H](CO)[C@@H](O)[C@H]1O the inhibition [1] was less than 10% and the inhibition [2] was less than 10%.
In the case of NC(=O)c1ccc[n+]([C@@H]2O[C@H](COP(=O)([O-])OP(=O)(O)OC[C@H]3O[C@@H](n4c(-c5ccc(Cl)cc5)nc5c(N)ncnc54)[C@H](O)[C@@H]3O)[C@@H](O)[C@H]2O)c1, the inhibition [1] is reported as 30%.
NC(=O)c1ccc[n+]([C@@H]2O[C@H](COP(=O)([O-])OP(=O)(O)OC[C@H]3O[C@@H](n4c(Br)nc5c(N)ncnc54)[C@H](O)[C@@H]3O)[C@@H](O)[C@H]2O)c1 showed an inhibition [1] of 31%.
In the case of COc1ccc(-c2nc3c(N)ncnc3n2[C@@H]2O[C@H](COP(=O)(O)OP(=O)([O-])OC[C@H]3O[C@@H]([n+]4cccc(C(N)=O)c4)[C@H](O)[C@@H]3O)[C@@H](O)[C@H]2O)cc1, the inhibition [1] is reported as 18%.
NC(=O)c1ccc[n+]([C@@H]2O[C@H](COP(=O)([O-])OP(=O)(O)OC[C@H]3O[C@@H](n4c(-c5ccco5)nc5c(N)ncnc54)[C@H](O)[C@@H]3O)[C@@H](O)[C@H]2O)c1 was tested, and the inhibition [1] was 16% and the inhibition [2] was 35%.
In the case of Cc1ccc(-c2nc3c(N)ncnc3n2[C@@H]2O[C@H](COP(=O)(O)OP(=O)([O-])OC[C@H]3O[C@@H]([n+]4cccc(C(N)=O)c4)[C@H](O)[C@@H]3O)[C@@H](O)[C@H]2O)cc1, the inhibition [1] is reported as 20%.
NC(=O)c1ccc[n+]([C@@H]2O[C@H](COP(=O)([O-])OP(=O)(O)OC[C@H]3O[C@@H](n4c(-c5ccccc5)nc5c(N)ncnc54)[C@H](O)[C@@H]3O)[C@@H](O)[C@H]2O)c1 was tested, and the inhibition [1] was 17%, the Activity [3] was “Active” and the Activity [4] was “Active”.
